Source: PubChem BioAssay (several laboratories)
An excerpt weighted towards active compounds, which were near 4.6% of everything screened.
p97 ATPase inh: inhibitors of human p97 ATPase, primary screen, biochemical. Transitional endoplasmic reticulum ATPase (Homo sapiens), P55072. inhibition, % at 8 µM. hit rate 0.42% among 220,000. AID 1481, 2009. recombinant p97 ATPase, Kinase-Glo ATP luminescence, 3 h; in the data active = inhibition above about 15%
Target sequence (P55072 whole entry, looked up): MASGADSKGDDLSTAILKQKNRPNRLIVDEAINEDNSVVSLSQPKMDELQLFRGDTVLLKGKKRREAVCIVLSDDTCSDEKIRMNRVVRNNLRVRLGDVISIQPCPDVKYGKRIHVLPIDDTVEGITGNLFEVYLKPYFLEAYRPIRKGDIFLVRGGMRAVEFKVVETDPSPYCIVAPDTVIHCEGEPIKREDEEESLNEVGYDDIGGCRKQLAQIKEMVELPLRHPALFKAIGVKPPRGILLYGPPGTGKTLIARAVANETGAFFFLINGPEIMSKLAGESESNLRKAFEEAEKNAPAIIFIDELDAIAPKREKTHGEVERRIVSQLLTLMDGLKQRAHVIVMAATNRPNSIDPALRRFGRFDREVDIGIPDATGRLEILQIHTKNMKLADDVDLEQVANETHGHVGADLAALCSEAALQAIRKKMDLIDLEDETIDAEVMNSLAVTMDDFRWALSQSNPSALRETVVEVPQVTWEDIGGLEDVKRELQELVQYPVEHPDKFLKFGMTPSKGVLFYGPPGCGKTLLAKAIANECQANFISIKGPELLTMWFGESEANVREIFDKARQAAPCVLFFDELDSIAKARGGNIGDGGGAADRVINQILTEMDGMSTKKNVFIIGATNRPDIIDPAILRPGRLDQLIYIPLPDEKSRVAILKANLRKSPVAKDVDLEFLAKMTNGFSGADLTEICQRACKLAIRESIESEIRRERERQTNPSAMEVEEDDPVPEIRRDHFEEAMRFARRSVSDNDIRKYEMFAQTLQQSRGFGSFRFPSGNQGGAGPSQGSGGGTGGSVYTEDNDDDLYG
Mdm2 ligase inh: MDM2-luciferase reporter signal enhancers, primary screen, MDM2 E3 ligase inhibitor project, cell-based, luminescence, 1536-well | E3 ubiquitin-protein ligase Mdm2 (Homo sapiens), Q00987 | hit rate 0.11% among 210,000 | cell-based MDM2 ubiquitination luciferase reporter, 2 h; 0 = plate control, 100 = twice control, blank-subtracted | signal enhancement, % at 5 µM;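 active = signal enhancement of 30% or more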;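 also: luminescence tracks abundance of the self-degrading MDM2-luciferase fusion protein; higher signal means inhibition of MDM2 E3 ligase activity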
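Timing – 2 h compound exposure at 37 °C · Assay system – mammalian cells stably expressing self-ubiquitinating, self-degrading MDM2 E3–luciferase fusion · Amount – 2000 cells seeded into each well · Measure – % luminescence enhancement versus blank-corrected plate control mean · Measured by – SteadyLite luminescence, 15 min reagent step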
NF-kB neuron act: activators of NF-kB expression in neurons, primary screen, cell-based, HTS; hit rate 1.6% among 190,000; human neuronal cells, NF-kB reporter expression; hits give high values; fold change at 12.5 µM; in the data active = fold change above about 3.3
STAT1 activator: STAT1 signaling activators, primary screen, cell-based, HTS, luciferase reporter; NIH 3T3 STAT1-luciferase reporter, IFN-gamma, luminescence; 100% = IFN-gamma alone, no compound; activation (% of control), % at 5.5 µM; hit rate 2.6% among 200,000; AID 932, 2007;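 active = activation above the screen-wide mean activation plus 3 SD, cut at about 130% in these data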
Wee1 stabilizer: Wee1 degradation inhibitors, primary screen, cell-based, HeLa, Wee1K328M-luciferase, luminescence; hit rate 1.2% among 220,000; reporter increase, % at 5 µM; HeLa Luc-Wee1K328M stability; 100% = proteasome inhibitor MG132 effect; Wee1-like protein kinase (Homo sapiens), P30291;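 active = activation above the mean of all tested compounds plus 3 SD, set per screening run, cut at about 8.8% in these data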;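 also: cells exposed to compound for 20 h before luminescence read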
APP 5'UTR act: activators of APP 5'UTR luciferase reporter, primary screen, SH-SY5Y cells; SH-SY5Y APP 5'UTR luciferase reporter, luminescence; zero percent = DMSO vehicle wells; activation, % at 2 µM; hit rate 1% among 190,000; AID 1276, 2008;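 active = activation above a set limit, based on mean plus 3 SD of controls, cut at about 140% in these data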
Each line names hits and unclear results; the compound was inactive in the other large screens.

Cc1ccc(C)c2[nH]c(=O)c(CN(Cc3nnnn3C3CCCCC3)CC3CCCO3)cc12 (centres undefined)	Wee1 stabilizer 9.8
COC(=O)c1cccc(NC(=O)Nc2ccccc2OC)c1	none
Cc1ccccc1Nc1nc(N)nc(COC(=O)c2cccn2C)n1	STAT1 activator 141.4
O=C(Nc1ccc(N2CCCC2)cc1)c1ccc2ccccc2c1	none
O=C(Nc1nc2ccccc2n1CCN1CCCC1)c1ccc(Cl)cc1	none
COc1cccc2c(=O)c(C(=O)NCc3cccs3)c[nH]c12	STAT1 activator 130
NC(=O)c1ccc(NC(=O)c2ccc(CN3CCOCC3)cc2)cc1	none
C(=C\c1ccccc1)/CNn1cnnc1	none
Cc1ccc(-c2nc(C#N)c(NCc3ccco3)o2)cc1	NF-kB neuron act 3.64
COc1ccc(C(=O)Nc2ccccc2C(=O)N/N=C/c2cccc3ccccc23)cc1	NF-kB neuron act 4.2
CN(C)c1oc(-c2ccccc2Cl)nc1C#N	Mdm2 ligase inh 32
CCOc1ccc(-n2nc(C(=O)N3CCN(CC)CC3)c3ccccc3c2=O)cc1	Wee1 stabilizer 9.6
O=[N+]([O-])c1cccc(/C=C/c2ccccn2)c1	Wee1 stabilizer 10.0 (no result: NF-kB neuron act, STAT1 activator, APP 5'UTR act)
O=C(N/N=C/c1ccccn1)c1cc(-c2ccc3ccccc3c2)n[nH]1	STAT1 activator 148.0
NC(=O)COC(=O)Cc1coc2cc3c(cc12)CCC3	none
COc1ccccc1CNC(=O)c1ccc(OC(F)F)c(OC)c1	none
S=C(c1ccc(-c2ccc(Cl)cc2Cl)o1)N1CCCCC1	NF-kB neuron act 3.85, STAT1 activator 143.9, Wee1 stabilizer 10.2
c1ccc(CSc2ccc(-c3ccccn3)nn2)nc1	STAT1 activator 133, Wee1 stabilizer 9.7
Cc1ccc(NC(=S)N/C(=N/S(=O)(=O)c2ccccc2)c2ccccc2)cc1	STAT1 activator 143
CC(C)C(NC(=O)C1CCCCC1)C(=O)NCCc1ccccc1 (centres undefined)	none
COc1cccc(C(=O)/C=C/Nc2ccc(S(=O)(=O)Nc3cnc4ccccc4n3)cc2)c1	STAT1 activator 137
CC(=O)c1ccc(OCC(O)Cn2nnc3ccccc32)cc1 (centres undefined)	Mdm2 ligase inh 36
S=C(Nc1cccnc1)Nc1cccc2cnccc12	none
Cc1ccnc(N2C(=O)c3cccc4c([N+](=O)[O-])ccc(c34)C2=O)c1	NF-kB neuron act 4.7
Cc1cc(NC(=O)c2cc3n(n2)C(C(F)(F)F)CC(c2ccco2)N3)no1 (centres undefined)	Wee1 stabilizer 9.9
NC(=O)CSc1nc(C2CC2)nc2sc3c(c12)CCCC3	NF-kB neuron act 3.8, STAT1 activator 150, APP 5'UTR act 140
O=C(/C=C/c1cccc([N+](=O)[O-])c1)n1cnc2ccccc21	Mdm2 ligase inh 49.2
CCOC(=O)CC(=O)CSc1nc(CC)c(C)cc1C#N	none (no result: NF-kB neuron act, STAT1 activator, APP 5'UTR act)
Clc1ccc(-c2csc(Nc3cccnc3)n2)cc1	none (no result: NF-kB neuron act, STAT1 activator, APP 5'UTR act)
Clc1ccc(OCc2cc(-c3ccccc3)no2)c(Cl)c1	NF-kB neuron act 4.53, APP 5'UTR act 187.8
O=C(Oc1coc(CSc2ncccn2)cc1=O)c1cccs1	none
Fc1cccc(-c2cc3nc4c(c(N5CCC6(CC5)OCCO6)n3n2)CCCC4)c1	none
O=[N+]([O-])c1ccccc1N/N=C/c1cccc(O)c1O	none (no result: Mdm2 ligase inh, NF-kB neuron act, STAT1 activator, APP 5'UTR act)
O=C(Nc1ccc(N2CCCCC2)cc1)c1ccccc1	NF-kB neuron act 5.7, APP 5'UTR act 164.0
O=C(NNC(=S)NC(=O)c1ccco1)c1ccc(F)cc1	Wee1 stabilizer 10 (no result: NF-kB neuron act, STAT1 activator, APP 5'UTR act)
C[C@H](NC(=O)c1nc[nH]c1C(=O)NCCCCCNC(=O)OC(C)(C)C)C(=O)OCc1ccccc1	Wee1 stabilizer 9.1 (no result: Mdm2 ligase inh)
CC1CCc2c(nc3ncnn3c2NCCN(C)C)C1 (centres undefined)	none
CC1(C)CC(=O)c2sc(NS(=O)(=O)Cc3ccccc3)nc2C1	none
CN(C(=O)C1CCOC1)c1nnc(-c2ccncc2)s1 (centres undefined)	none
CC(C)Nc1nnc(SCC(=O)Nc2ccc3c(c2)C(=O)c2ccccc2C3=O)s1	none
CC(CC(=O)Nc1nc2ccccc2[nH]1)c1ccccc1 (centres undefined)	STAT1 activator 145
CCOC(=O)c1nsnc1NCCSC(=N)N	none
Nc1ccc2oc(=O)c3ccccc3c2c1	STAT1 activator 134
COc1cc2cc(CN(CCCN3CCOCC3)C(=O)Nc3ccccc3F)c(=O)[nH]c2cc1OC	Wee1 stabilizer 9.2
CC(NC(=O)Cn1c(NCCO)nc2ccccc21)C1CC2CCC1C2 (centres undefined)	STAT1 activator 133.5
Cc1nc2ncnn2c(C)c1C/C=C/c1ccccc1	none
COc1ccc(CCNC(=O)CSc2ccc(-c3ccncc3)nn2)cc1	none
O=C(N/N=C/c1ccc(-c2ccc(S(=O)(=O)Nc3ncccn3)cc2)o1)c1cc2ccccc2cc1O	p97 ATPase inh 15
CC(C)CCNC(=O)CO/N=C/c1ccccc1OC(F)F	none
Cc1cc(C)c(C#N)c(Sc2ccccc2N)n1	STAT1 activator 139
COCCN(C(=S)Nc1c(C)cccc1C)C(C)c1cccs1 (centres undefined)	none
O=C(CCCc1ccccc1)NCCC1=CCCCC1	STAT1 activator 135.5
CN(C)c1oc(/C=C/c2ccccc2)nc1C#N	STAT1 activator 138
CCC(CC)c1nn2c(N)c(/C=C3\C=Nc4ccccc43)c(=O)nc2s1	none (no result: NF-kB neuron act, STAT1 activator, APP 5'UTR act)
CC(C)CN(Cc1cc(=O)oc2cc(-c3ccccc3)c(O)cc12)CC(C)C	Wee1 stabilizer 9.3 (no result: NF-kB neuron act, STAT1 activator, APP 5'UTR act)
Nc1ncnc(Nc2ccc(S(N)(=O)=O)cc2)n1	none (no result: NF-kB neuron act, STAT1 activator, APP 5'UTR act)
CCc1cc2cc(C)ccc2nc1SCC(=O)Nc1cc(C)on1	NF-kB neuron act 3.3 (no result: Mdm2 ligase inh)
Cc1[nH]nc(Nc2ccc(Br)cc2)c1[N+](=O)[O-]	Wee1 stabilizer 9.2 (no result: NF-kB neuron act, STAT1 activator, APP 5'UTR act)
CCOc1ccccc1CN1CCN(Cc2nc3c(s2)CCCC3)CC1CCO (centres undefined)	none
COc1ccc(C(=O)C[n+]2cccc(C)c2C)cc1[N+](=O)[O-]	Wee1 stabilizer 10.7
COc1ccc(/C=N/c2c(-c3ccco3)nc3ccccn23)cc1OC	Wee1 stabilizer 9.0
Cc1cccc(-c2nc3cc(NC(=O)C4CCCO4)ccc3o2)c1 (centres undefined)	NF-kB neuron act 4.7, STAT1 activator 130, APP 5'UTR act 138
O=C(O)c1ccc(-c2nc(-c3ccccc3)c(-c3cccs3)[nH]2)cc1	none (no result: NF-kB neuron act, STAT1 activator, APP 5'UTR act)
c1ccc(-c2nc(-c3cccnc3)n[nH]2)cc1	none
COC(=O)CSC1=C(C#N)C(=O)NC(c2ccccc2)S1 (centres undefined)	Mdm2 ligase inh 39.6
